Data taken from ChEMBL document CHEMBL1128446, “Pyrazinoic acid esters with broad spectrum in vitro antimycobacterial activity” (1995).
In brackets after ≈: the same amount, converted by molar mass.

Assays:
Assay type in all cases: functional
Mycobacterium avium [1] = assay: Minimum Inhibitory Concentration in clinical isolates against Mycobacterium avium complex 101
Summary of the method: (§1)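 Broth macrodilution in tubes of modified Middlebrook 7H10 broth (agar and malachite green omitted) with 10% OADC and 0.05% Tween 80 at pH 5.8. Cultures were grown 3 days at 37 °C on a rotary shaker, then diluted with 7H10 broth to 1 Klett unit/mL. Stocks were made in water or DMSO and filter-sterilised; 2-fold serial dilutions were tested. Tubes shaken 7–10 days at 37 °C, with a drug-free control. MIC = lowest concentration (μg/mL) with no visible turbidity.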

Mycobacterium avium [2] = assay: Minimum Inhibitory Concentration against clinical isolates of Mycobacterium avium complex ATCC 49601; summary of the method: as §1
[3] = test system: Mycobacterium tuberculosis; assay: Minimum Inhibitory Concentration against Mycobacterium tuberculosis ATCC 27294; settings: Mycobacterium tuberculosis, ATCC 27294; read-out: MIC; summary of the method: as §1
[4] = test system: Mycobacterium tuberculosis; assay: Minimum Inhibitory Concentration against Mycobacterium tuberculosis ATCC 35801; summary of the method: as §1
Mycobacterium kansasii = assay: Minimum Inhibitory Concentration against clinical isolates of Mycobacterium kansasii S
Summary of the method: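 Grown 3 days at 37 °C on a rotary shaker in modified Middlebrook 7H10 broth (agar and malachite green omitted) with 10% OADC and 0.05% Tween 80. Diluted to 1 Klett unit/mL. Tubes held serial 2-fold dilutions in 7H10 broth at pH 5.8, from stocks in water or DMSO, and were shaken at 37 °C for 7–10 days with a drug-free control. MIC was the lowest concentration with no visible turbidity.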

SMILES	MIC (Mycobacterium avium [1])	MIC (Mycobacterium avium [2])	MIC [3]	MIC [4]	MIC (Mycobacterium kansasii)
O=C(OCc1ccc(Br)cc1)c1cnc(Cl)cn1	32 µg/mL (≈ 97.7 µM)	64 µg/mL (≈ 195 µM)	1 µg/mL (≈ 3.05 µM)	1 µg/mL (≈ 3.05 µM)	0.125 µg/mL (≈ 0.382 µM)
CCCCC(OC(=O)c1cnc(Cl)cn1)c1ccccc1 (configuration not stated)	128 µg/mL (≈ 420 µM)	64 µg/mL (≈ 210 µM)	4 µg/mL (≈ 13.1 µM)	2 µg/mL (≈ 6.56 µM)	1 µg/mL (≈ 3.28 µM)
CCCCCCCCCCCCCCCOC(=O)c1cnccn1	32 µg/mL (≈ 95.7 µM)	8 µg/mL (≈ 23.9 µM)	0.06 µg/mL (≈ 0.179 µM)	0.12 µg/mL (≈ 0.359 µM)	1 µg/mL (≈ 2.99 µM)
CC(C)(C)C(OC(=O)c1cnc(Cl)cn1)c1ccccc1 (configuration not stated)	128 µg/mL (≈ 420 µM)	256 µg/mL (≈ 840 µM)	4 µg/mL (≈ 13.1 µM)	4 µg/mL (≈ 13.1 µM)	2 µg/mL (≈ 6.56 µM)
O=C(Oc1c(Br)cc(Br)cc1Br)c1cnccn1	128 µg/mL (≈ 293 µM)	128 µg/mL (≈ 293 µM)	32 µg/mL (≈ 73.2 µM)	32 µg/mL (≈ 73.2 µM)	64 µg/mL (≈ 146 µM)
Cc1ccc(C(C)OC(=O)c2cnc(Cl)cn2)cc1 (configuration not stated)	256 µg/mL (≈ 925 µM)	16 µg/mL (≈ 57.8 µM)	1 µg/mL (≈ 3.61 µM)	1 µg/mL (≈ 3.61 µM)	1 µg/mL (≈ 3.61 µM)
Cc1cc(C(C)(C)C)c(OC(=O)c2cnccn2)c(C(C)(C)C)c1	> 1020 µg/mL	> 1020 µg/mL	128 µg/mL (≈ 392 µM)		> 16 µg/mL
O=C(OCCc1ccc(Cl)cc1)c1cnc(Cl)cn1	16 µg/mL (≈ 53.8 µM)	8 µg/mL (≈ 26.9 µM)	2 µg/mL (≈ 6.73 µM)	32 µg/mL (≈ 108 µM)	0.5 µg/mL (≈ 1.68 µM)
O=C(OC(c1ccccc1)c1ccccc1)c1cnc(Cl)cn1	> 64 µg/mL	> 64 µg/mL	16 µg/mL (≈ 49.3 µM)	16 µg/mL (≈ 49.3 µM)	8 µg/mL (≈ 24.6 µM)
CCCCCCCC(OC(=O)c1cnc(Cl)cn1)C(C)C (configuration not stated)	> 256 µg/mL	256 µg/mL (≈ 818 µM)	0.5 µg/mL (≈ 1.6 µM)	2 µg/mL (≈ 6.39 µM)	0.25 µg/mL (≈ 0.799 µM)
CCCCCCCCCCC(OC(=O)c1cnc(Cl)cn1)C(C)(C)C (configuration not stated)	> 256 µg/mL	256 µg/mL (≈ 694 µM)	16 µg/mL (≈ 43.4 µM)	8 µg/mL (≈ 21.7 µM)	4 µg/mL (≈ 10.8 µM)
CCCCCCCC(C)(CCCC)OC(=O)c1cnc(Cl)cn1 (configuration not stated)	> 256 µg/mL	> 256 µg/mL	4 µg/mL (≈ 11.7 µM)	8 µg/mL (≈ 23.5 µM)	16 µg/mL (≈ 46.9 µM)
CCCCCCCCOC(=O)c1cnc(Cl)cn1	16 µg/mL (≈ 59.1 µM)	16 µg/mL (≈ 59.1 µM)	0.06 µg/mL (≈ 0.222 µM)	< 0.03 µg/mL	< 0.03 µg/mL
CCCCCOC(=O)c1cnc(Cl)cn1	32 µg/mL (≈ 140 µM)	32 µg/mL (≈ 140 µM)	0.06 µg/mL (≈ 0.262 µM)	0.25 µg/mL (≈ 1.09 µM)	< 0.03 µg/mL
CC(C)COC(=O)c1cnccn1	256 µg/mL (≈ 1420 µM)		< 8 µg/mL	16 µg/mL (≈ 88.8 µM)	> 64 µg/mL
CCOC(=O)c1cnc(Cl)cn1	128 µg/mL (≈ 686 µM)	128 µg/mL (≈ 686 µM)	1 µg/mL (≈ 5.36 µM)	2 µg/mL (≈ 10.7 µM)	2 µg/mL (≈ 10.7 µM)
COC(=O)c1cnc(Cl)cn1	256 µg/mL (≈ 1480 µM)	64 µg/mL (≈ 371 µM)	4 µg/mL (≈ 23.2 µM)	8 µg/mL (≈ 46.4 µM)	2 µg/mL (≈ 11.6 µM)
CCCCCCC(C)OC(=O)c1cnc(Cl)cn1 (configuration not stated)	8 µg/mL (≈ 29.5 µM)	16 µg/mL (≈ 59.1 µM)	0.06 µg/mL (≈ 0.222 µM)	0.25 µg/mL (≈ 0.923 µM)	< 0.015 µg/mL
CCCCCCCCCC(C)OC(=O)c1cnc(Cl)cn1 (configuration not stated)	16 µg/mL (≈ 51.1 µM)	16 µg/mL (≈ 51.1 µM)	0.25 µg/mL (≈ 0.799 µM)	0.125 µg/mL (≈ 0.4 µM)	0.25 µg/mL (≈ 0.799 µM)
CCCCCC(CC)OC(=O)c1cnc(C)cn1 (configuration not stated)	64 µg/mL (≈ 256 µM)	64 µg/mL (≈ 256 µM)	1 µg/mL (≈ 3.99 µM)	0.5 µg/mL (≈ 2 µM)	4 µg/mL (≈ 16 µM)
O=C(OCc1ccccc1)c1cnc(Cl)cn1	8 µg/mL (≈ 32.2 µM)	4 µg/mL (≈ 16.1 µM)	1 µg/mL (≈ 4.02 µM)	0.5 µg/mL (≈ 2.01 µM)	1 µg/mL (≈ 4.02 µM)
CC(C)(C)OC(=O)c1cnc(Cl)cn1	128 µg/mL (≈ 596 µM)	128 µg/mL (≈ 596 µM)	0.25 µg/mL (≈ 1.16 µM)	0.5 µg/mL (≈ 2.33 µM)	< 1 µg/mL
O=C(Oc1cccc2ccccc12)c1cnccn1	128 µg/mL (≈ 511 µM)	64 µg/mL (≈ 256 µM)	8 µg/mL (≈ 32 µM)		> 16 µg/mL
C=CCOC(=O)c1cnc(Cl)cn1	64 µg/mL (≈ 322 µM)	64 µg/mL (≈ 322 µM)	1 µg/mL (≈ 5.04 µM)	1 µg/mL (≈ 5.04 µM)	< 1 µg/mL
O=C(OCCc1ccccc1)c1cnc(Cl)cn1	32 µg/mL (≈ 122 µM)	8 µg/mL (≈ 30.5 µM)	1 µg/mL (≈ 3.81 µM)	1 µg/mL (≈ 3.81 µM)	0.25 µg/mL (≈ 0.952 µM)
CC(OC(=O)c1cnc(Cl)cn1)c1ccc(Br)cc1 (configuration not stated)	32 µg/mL (≈ 93.7 µM)	16 µg/mL (≈ 46.8 µM)	2 µg/mL (≈ 5.85 µM)	8 µg/mL (≈ 23.4 µM)	0.25 µg/mL (≈ 0.732 µM)
CCCOC(=O)c1cnc(Cl)cn1	16 µg/mL (≈ 79.8 µM)	16 µg/mL (≈ 79.8 µM)	0.06 µg/mL (≈ 0.299 µM)	< 0.03 µg/mL	0.25 µg/mL (≈ 1.25 µM)
CCCCCCCOC(=O)c1cnc(Cl)cn1	8 µg/mL (≈ 31.2 µM)	16 µg/mL (≈ 62.3 µM)	0.06 µg/mL (≈ 0.234 µM)	< 0.03 µg/mL	< 0.03 µg/mL
CCC(C)(CC)OC(=O)c1cnc(Cl)cn1	> 256 µg/mL	256 µg/mL (≈ 1050 µM)	8 µg/mL (≈ 33 µM)	8 µg/mL (≈ 33 µM)	2 µg/mL (≈ 8.24 µM)
CCCCCCOC(=O)c1cnc(Cl)cn1	32 µg/mL (≈ 132 µM)	16 µg/mL (≈ 65.9 µM)	0.125 µg/mL (≈ 0.515 µM)	0.125 µg/mL (≈ 0.515 µM)	0.015 µg/mL (≈ 0.0618 µM)
